Experimental data from ChEMBL document CHEMBL1124944, “Synthesis and in vitro evaluation of some modified 4-thiopyrimidine nucleosides for prevention or reversal of AIDS-associated neurological disorders” (J Med Chem, 1990).
pEC50, pIC50, pKi: −log10 of the molar value.

Legend:
[1] = Ratio of PNS to the PN (Partition coefficient ratio between thio analogue to its oxo analogue)
Method in brief: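 Partitioning was between equal volumes of 1-octanol and 100 mM sodium phosphate pH 7.0. Phases were separated by centrifugation and each phase was quantified by UV absorbance at a wavelength chosen from spectra. The ratio is the thio analogue's partition coefficient over that of its oxo parent.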

Deoxycytidine kinase = Deoxycytidine kinase (Homo sapiens, UniProt P27707); assay: Inhibitory affect against rabbit deoxycytidine kinase and represented as molt/4F kinase.; design: species or system Oryctolagus cuniculus; details: target entry is the homologue from another species
Chain of Deoxycytidine kinase (P27707 whole entry): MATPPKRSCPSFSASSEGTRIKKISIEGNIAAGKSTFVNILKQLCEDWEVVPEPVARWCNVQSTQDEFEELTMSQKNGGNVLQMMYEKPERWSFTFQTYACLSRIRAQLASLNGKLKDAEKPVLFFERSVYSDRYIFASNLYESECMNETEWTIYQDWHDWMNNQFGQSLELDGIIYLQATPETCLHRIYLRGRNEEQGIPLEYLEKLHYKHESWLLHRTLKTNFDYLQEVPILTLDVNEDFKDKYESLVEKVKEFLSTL

MT2 [2] = assay: Concentration of the drug resulting in 50% reduction of the viral cytopathic effect against HIV-1 replication in MT-2 cells.; assay type: functional, cell-based; details: Homo sapiens
Method in brief: (§1)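 NCI cytoprotection screen: HIV added at low amounts to T4 lymphoid cells (MT-2 or CEM), allowing at least two complete replication cycles to produce cell killing. […] An AZT-treated positive control was run alongside under identical conditions.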

CCRF-CEM [3] = assay: Concentration of the drug resulting in 50% growth inhibition of normal, uninfected cells against HIV-1 replication in CEM cells.; assay type: functional, cell-based; details: Homo sapiens; method in brief: as §1
MT2 [4] = assay: Concentration of the drug resulting in 50% growth inhibition of normal, uninfected cells against HIV-1 replication in MT-2 cells.; assay type: functional, cell-based; details: Homo sapiens; method in brief: as §1
CCRF-CEM [5] = assay: Concentration of the drug resulting in 50% reduction of the viral cytopathic effect against HIV-1 replication in CEM cells.; assay type: functional, cell-based; details: Homo sapiens; method in brief: as §1

SMILES | P ratio [1] | pKi (Deoxycytidine kinase) | pEC50 (MT2 [2]) | pIC50 (CCRF-CEM [3]) | pIC50 (MT2 [4]) | pEC50 (CCRF-CEM [5])
Cc1cn([C@H]2C[C@H](N=[N+]=[N-])[C@@H](CO)O2)c(=O)[nH]c1=S | 6.99 |  |  |  |  | 
O=c1[nH]c(=S)ccn1[C@H]1CC[C@@H](CO)O1 | 1.56 |  |  |  |  | 
Nc1ccn([C@H]2C=C[C@@H](CO)O2)c(=O)n1 |  | 2.34 |  |  |  | 
Cc1cn([C@H]2C[C@H](N=[N+]=[N-])[C@@H](CO)O2)c(=O)[nH]c1=O [ZIDOVUDINE] |  |  | 6.74 | < 4.00 | < 3.01 | 9.49
O=c1[nH]c(=S)ccn1[C@H]1C=C[C@@H](CO)O1 | 1.23 |  |  |  |  | 
Cc1cn([C@H]2CC[C@@H](CO)O2)c(=O)[nH]c1=S | 6.41 |  | 4.41 | 4.03 | 4.05 | 4.51
Cc1cn([C@H]2C=C[C@@H](CO)O2)c(=O)[nH]c1=S | 5.39 |  | 4.57 | < 3.37 | < 4.10 | 4.41
Cc1cn([C@H]2C=C[C@@H](CO)O2)c(=O)[nH]c1=O [STAVUDINE] |  |  | 5.70 | 3.63 | 4.15 | 6.10
